Columns and labels:
Type in all cases: functional
SK-MEL-2 = assay: Cytotoxicity against human SK-MEL-2 cells
How it was run: (§1)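 Tested in a 60-cell-line human tumor panel screen; the read-out is growth inhibition, reported as GI50 for each cell line.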

SK-MEL-5 = assay: Cytotoxicity against human SK-MEL-5 cells; how it was run: as §1
[1] = Cytotoxicity against human UACC257 cells
How it was run: (§2)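 Cell line run as part of the 60-cell-line screening panel; growth inhibition was reported as a GI50 for each line.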

[2] = Cytotoxicity against human UACC62 cells; how it was run: as §2
[3] = Cytotoxicity against human OVCAR3 cells; how it was run: as §1
[4] = Cytotoxicity against human OVCAR5 cells; how it was run: as §1
[5] = Cytotoxicity against human OVCAR8 cells; how it was run: as §1
[6] = Cytotoxicity against human NCI-ADR-RES cells; how it was run: as §1
SK-OV-3 = assay: Cytotoxicity against human SKOV3 cells; how it was run: as §1
786-0 = assay: Cytotoxicity against human 786-0 cells; how it was run: as §1
A498 = assay: Cytotoxicity against human A498 cells; how it was run: as §1
ACHN = assay: Cytotoxicity against human ACHN cells; how it was run: as §1
RXF 393 = assay: Cytotoxicity against human RXF393 cells; how it was run: as §1
SN12C = assay: Cytotoxicity against human SN12C cells; how it was run: as §1
[7] = Cytotoxicity against human UO31 cells; how it was run: as §2
PC-3 = assay: Cytotoxicity against human PC3 cells; how it was run: as §1
DU-145 = assay: Cytotoxicity against human DU145 cells; how it was run: as §1
MCF7 = assay: Cytotoxicity against human MCF7 cells; how it was run: as §1
MDA-MB-231 = assay: Cytotoxicity against human MDA-MB-231 cells; how it was run: as §1
BT-549 = assay: Cytotoxicity against human BT549 cells; how it was run: as §1
T47D = assay: Cytotoxicity against human T47D cells; how it was run: as §2
MDA-MB-468 = assay: Cytotoxicity against human MDA-MB-468 cells; how it was run: as §1
[8] = read-out: pLC50 (the source's name) (converted)

Structure (SMILES): CC1(C)[C@H](O)CC[C@@]2(C)Oc3c(O)cc(/C=C/c4cc(O)c5cc[nH]c5c4)cc3C[C@H]12
- CC50 (SK-MEL-2; [8]): 97.7 µM
- TGI (SK-MEL-2; read-out: pTGI (converted)): 21.4 µM
- GI50 (SK-MEL-5): 0.372 µM
- CC50 (SK-MEL-5; [8]): 3.98 µM
- TGI (SK-MEL-5; read-out: pTGI (converted)): 1.51 µM
- GI50 ([1]; UACC-257): 3.8 µM
- CC50 ([1]; UACC-257, read-out: pLC50 (the source's name) (converted)): 66.1 µM
- TGI ([1]; UACC-257, read-out: pTGI (converted)): 16.2 µM
- GI50 ([2]; UACC-62): 0.617 µM
- CC50 ([2]; UACC-62, read-out: pLC50 (the source's name) (converted)): 33.9 µM
- TGI ([2]; UACC-62, read-out: pTGI (converted)): 6.46 µM
- GI50 ([3]; OVCAR-3): 3.47 µM
- CC50 ([3]; OVCAR-3, read-out: pLC50 (the source's name) (converted)): 66.1 µM
- TGI ([3]; OVCAR-3, read-out: pTGI (converted)): 21.4 µM
- GI50 ([4]; OVCAR-5): 17.8 µM
- CC50 ([4]; OVCAR-5, read-out: pLC50 (the source's name) (converted)): 97.7 µM
- TGI ([4]; OVCAR-5, read-out: pTGI (converted)): 53.7 µM
- GI50 ([5]; OVCAR-8): 4.79 µM
- CC50 ([5]; OVCAR-8, read-out: pLC50 (the source's name) (converted)): > 100 µM
- TGI ([5]; OVCAR-8, read-out: pTGI (converted)): 42.7 µM
- GI50 [6]: 3.24 µM
- CC50 [6, 8]: > 100 µM
- TGI ([6]; read-out: pTGI (converted)): 31.6 µM
- GI50 (SK-OV-3): 1.95 µM
- LC50 (SK-OV-3): > 100 µM
- TGI (SK-OV-3; read-out: pTGI (converted)): 18.6 µM
- GI50 (786-0): 0.0457 µM
- LC50 (concentration killing 50% of cells) (786-0): 12.9 µM
- TGI (786-0; read-out: pTGI (converted)): 1.17 µM
- GI50 (A498): 0.427 µM
- CC50 (A498; [8]): 46.8 µM
- TGI (A498; read-out: pTGI (converted)): 11.7 µM
- GI50 (ACHN): 2.14 µM
- LC50 (concentration killing 50% of cells) (ACHN): > 100 µM
- TGI (ACHN; read-out: pTGI (converted)): 30.9 µM
- GI50 (RXF 393): 0.01 µM
- LC50 (RXF 393): 0.389 µM
- TGI (RXF 393; read-out: pTGI (converted)): 0.0246 µM
- GI50 (SN12C): 10.2 µM
- LC50 (SN12C): > 100 µM
- TGI (SN12C; read-out: pTGI (converted)): 63.1 µM
- GI50 ([7]; UO-31): 0.209 µM
- LC50 ([7]; UO-31): > 100 µM
- TGI ([7]; UO-31, read-out: pTGI (converted)): 2 µM
- GI50 (PC-3): 0.245 µM
- LC50 (PC-3): 55 µM
- TGI (PC-3; read-out: pTGI (converted)): 4.07 µM
- GI50 (DU-145): 0.912 µM
- LC50 (50% lethal concentration) (DU-145): 33.1 µM
- TGI (DU-145; read-out: pTGI (converted)): 6.46 µM
- GI50 (MCF7): 1.35 µM
- LC50 (MCF7): > 100 µM
- TGI (MCF7; read-out: pTGI (converted)): 16.2 µM
- GI50 (MDA-MB-231): 1.7 µM
- LC50 (MDA-MB-231): > 100 µM
- TGI (MDA-MB-231; read-out: pTGI (converted)): 32.4 µM
- GI50 (BT-549): 0.0214 µM
- CC50 (BT-549; [8]): 57.5 µM
- TGI (BT-549; read-out: pTGI (converted)): 5.37 µM
- GI50 (T47D): 7.59 µM
- CC50 (T47D; [8]): 83.2 µM
- TGI (T47D; read-out: pTGI (converted)): 27.5 µM
- GI50 (MDA-MB-468): 1.2 µM
- LC50 (MDA-MB-468): 36.3 µM
- TGI (MDA-MB-468; read-out: pTGI (converted)): 5.13 µM

Source: ChEMBL document CHEMBL3232844, “Synthesis and structure activity relationships of schweinfurthin indoles” (2014)
